# Source: ChEMBL document CHEMBL5705888, “Substrate specificity and inhibitors of LRRK2, a protein kinase mutated in Parkinson's disease” (Biochem J, 2009)
# Active and inactive are the calls of the source. The calls are words filed in the database; no cut-off is given here.
# Assays:
# [1] = target: Misshapen-like kinase 1 (Homo sapiens) (UniProt Q8N4C8); experiment: Inhibition of MINK1 (unknown origin) at 1 uM incubated for 30 mins in presence of [gamma-33P]ATP by multidrop micro reagent based assay relative to control
# [2] = target: Fibroblast growth factor receptor 1 (Homo sapiens) (UniProt P11362); experiment: Inhibition of FGFR1 (unknown origin) at 1 uM incubated for 30 mins in presence of [gamma-33P]ATP by multidrop micro reagent based assay relative to control
# [3] = target: T1, Rho-associated protein kinase 2 (Homo sapiens, UniProt O75116); experiment: Inhibition of ROCK2 in human Flp-In-T-REx-293 cells harboring GFP-tagged constitutively active G14V-Rho mutant assessed as inhibition of MYPT phosphorylation at Thr850 at 10 uM incubated for 1 hr by immunoblot analysis; assay type: cell-based
# Outline: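 Flp-In T-REx cells carrying GFP-tagged G14V-Rho were induced with 1 μg/ml doxycycline in the medium. Seven hours after induction, cells were treated with 10 μM inhibitor for 1 h. They were then lysed directly in SDS lysis buffer and run on 4–12% gels. Blots were probed with anti-MYPT pThr850 (1 μg/ml in 5% BSA/TBST), followed by HRP secondary and ECL detection.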
# [4] = target: T2, Interleukin-1 receptor-associated kinase 4 (Homo sapiens) (UniProt Q9NWZ3); experiment: Activity of IRAK4 (unknown origin) at 1 uM incubated for 30 mins in presence of [gamma-33P]ATP by multidrop micro reagent based assay relative to control
# T2 sequence (whole entry): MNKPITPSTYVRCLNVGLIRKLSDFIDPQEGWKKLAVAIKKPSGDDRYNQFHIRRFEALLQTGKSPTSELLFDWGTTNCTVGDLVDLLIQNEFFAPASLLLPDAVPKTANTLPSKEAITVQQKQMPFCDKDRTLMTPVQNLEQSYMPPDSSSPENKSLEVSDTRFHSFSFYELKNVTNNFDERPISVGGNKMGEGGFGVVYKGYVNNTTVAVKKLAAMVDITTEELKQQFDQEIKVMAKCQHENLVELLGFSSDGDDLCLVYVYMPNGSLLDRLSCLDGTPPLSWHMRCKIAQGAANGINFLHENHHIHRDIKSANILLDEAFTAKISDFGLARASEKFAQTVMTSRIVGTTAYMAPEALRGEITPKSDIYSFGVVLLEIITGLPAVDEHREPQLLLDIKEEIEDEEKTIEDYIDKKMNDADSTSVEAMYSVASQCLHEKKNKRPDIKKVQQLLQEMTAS
# [5] = target: Dual specificity mitogen-activated protein kinase kinase 1 (Homo sapiens) (UniProt Q02750); experiment: Inhibition of MKK1 (unknown origin) at 1 uM incubated for 30 mins in presence of [gamma-33P]ATP by multidrop micro reagent based assay relative to control; values are per cent of control
# [6] = target: Mitogen-activated protein kinase 8 (Homo sapiens) (UniProt P45983); experiment: Inhibition of JNK1 (unknown origin) at 1 uM incubated for 30 mins in presence of [gamma-33P]ATP by multidrop micro reagent based assay relative to control; values are per cent of control
# [7] = target: Ribosomal protein S6 kinase alpha-1 (Homo sapiens) (UniProt Q15418); experiment: Inhibition of RSK1 (unknown origin) at 1 uM incubated for 30 mins in presence of [gamma-33P]ATP by multidrop micro reagent based assay relative to control; values are per cent of control
# [8] = target: Ribosomal protein S6 kinase beta-1 (Homo sapiens) (UniProt P23443); experiment: Inhibition of S6K1 (unknown origin) at 1 uM incubated for 30 mins in presence of [gamma-33P]ATP by multidrop micro reagent based assay relative to control; values are per cent of control
# [9] = target: Leucine-rich repeat serine/threonine-protein kinase 2 (Homo sapiens, UniProt Q5S007); experiment: Inhibition of LRRK2 (unknown origin) at 1 uM incubated for 30 mins in presence of [gamma-33P]ATP by multidrop micro reagent based assay relative to control; values are per cent of control
# [10] = target: T1, Rho-associated protein kinase 2; experiment: Inhibition of ROCK2 (unknown origin) at 1 uM incubated for 30 mins in presence of [gamma-33P]ATP by multidrop micro reagent based assay relative to control; values are per cent of control
# [11] = target: Calcium/calmodulin-dependent protein kinase type 1 (Homo sapiens) (UniProt Q14012); experiment: Inhibition of CaMK1 (unknown origin) at 1 uM incubated for 30 mins in presence of [gamma-33P]ATP by multidrop micro reagent based assay relative to control; values are per cent of control
# [12] = target: T3, Dual specificity tyrosine-phosphorylation-regulated kinase 2 (Homo sapiens) (UniProt Q92630); experiment: Inhibition of DYRK2 (unknown origin) at 1 uM incubated for 30 mins in presence of [gamma-33P]ATP by multidrop micro reagent based assay relative to control; values are per cent of control
# T3 sequence (whole entry): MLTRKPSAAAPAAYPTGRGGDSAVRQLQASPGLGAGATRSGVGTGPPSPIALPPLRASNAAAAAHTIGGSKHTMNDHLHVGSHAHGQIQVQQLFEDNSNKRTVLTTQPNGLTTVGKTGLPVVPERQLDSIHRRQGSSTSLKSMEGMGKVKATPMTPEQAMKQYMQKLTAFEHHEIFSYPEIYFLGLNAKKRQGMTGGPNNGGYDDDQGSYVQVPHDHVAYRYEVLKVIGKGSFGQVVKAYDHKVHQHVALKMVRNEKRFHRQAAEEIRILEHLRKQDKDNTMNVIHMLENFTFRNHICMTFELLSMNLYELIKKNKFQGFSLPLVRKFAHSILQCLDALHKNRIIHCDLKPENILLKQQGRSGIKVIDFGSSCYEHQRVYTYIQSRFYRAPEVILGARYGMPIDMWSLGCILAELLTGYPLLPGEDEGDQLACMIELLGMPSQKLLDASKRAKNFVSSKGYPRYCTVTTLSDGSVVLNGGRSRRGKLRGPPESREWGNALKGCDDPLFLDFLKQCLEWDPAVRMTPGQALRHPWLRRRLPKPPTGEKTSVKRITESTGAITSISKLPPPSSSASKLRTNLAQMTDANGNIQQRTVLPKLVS
# [13] = target: Aurora kinase B (Homo sapiens) (UniProt Q96GD4); experiment: Inhibition of Aurora B kinase (unknown origin) at 1 uM incubated for 30 mins in presence of [gamma-33P]ATP by multidrop micro reagent based assay relative to control; values are per cent of control
# Aurora kinase B (Homo sapiens), sequence (Q96GD4 whole entry): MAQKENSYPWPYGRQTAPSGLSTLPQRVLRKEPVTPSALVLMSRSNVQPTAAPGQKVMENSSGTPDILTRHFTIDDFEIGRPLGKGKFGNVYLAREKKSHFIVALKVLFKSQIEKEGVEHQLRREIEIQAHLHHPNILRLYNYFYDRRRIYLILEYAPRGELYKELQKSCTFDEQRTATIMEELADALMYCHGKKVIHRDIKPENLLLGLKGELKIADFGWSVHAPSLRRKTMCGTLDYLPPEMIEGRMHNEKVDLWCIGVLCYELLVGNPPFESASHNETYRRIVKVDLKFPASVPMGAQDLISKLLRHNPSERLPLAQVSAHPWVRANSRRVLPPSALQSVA
# Dual specificity mitogen-activated protein kinase kinase 1 (Homo sapiens), sequence (Q02750 whole entry): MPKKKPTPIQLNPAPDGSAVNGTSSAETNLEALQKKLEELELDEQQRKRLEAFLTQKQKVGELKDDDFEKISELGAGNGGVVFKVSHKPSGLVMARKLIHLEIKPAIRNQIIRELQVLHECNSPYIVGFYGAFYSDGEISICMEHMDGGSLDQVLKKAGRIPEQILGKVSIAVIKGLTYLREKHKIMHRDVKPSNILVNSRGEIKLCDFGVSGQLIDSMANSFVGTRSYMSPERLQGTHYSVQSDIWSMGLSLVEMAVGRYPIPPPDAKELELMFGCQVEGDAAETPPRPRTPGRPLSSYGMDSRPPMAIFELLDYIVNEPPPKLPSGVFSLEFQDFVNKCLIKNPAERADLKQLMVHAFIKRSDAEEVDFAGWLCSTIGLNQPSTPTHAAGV
# Misshapen-like kinase 1 (Homo sapiens), sequence (Q8N4C8 whole entry, looked up): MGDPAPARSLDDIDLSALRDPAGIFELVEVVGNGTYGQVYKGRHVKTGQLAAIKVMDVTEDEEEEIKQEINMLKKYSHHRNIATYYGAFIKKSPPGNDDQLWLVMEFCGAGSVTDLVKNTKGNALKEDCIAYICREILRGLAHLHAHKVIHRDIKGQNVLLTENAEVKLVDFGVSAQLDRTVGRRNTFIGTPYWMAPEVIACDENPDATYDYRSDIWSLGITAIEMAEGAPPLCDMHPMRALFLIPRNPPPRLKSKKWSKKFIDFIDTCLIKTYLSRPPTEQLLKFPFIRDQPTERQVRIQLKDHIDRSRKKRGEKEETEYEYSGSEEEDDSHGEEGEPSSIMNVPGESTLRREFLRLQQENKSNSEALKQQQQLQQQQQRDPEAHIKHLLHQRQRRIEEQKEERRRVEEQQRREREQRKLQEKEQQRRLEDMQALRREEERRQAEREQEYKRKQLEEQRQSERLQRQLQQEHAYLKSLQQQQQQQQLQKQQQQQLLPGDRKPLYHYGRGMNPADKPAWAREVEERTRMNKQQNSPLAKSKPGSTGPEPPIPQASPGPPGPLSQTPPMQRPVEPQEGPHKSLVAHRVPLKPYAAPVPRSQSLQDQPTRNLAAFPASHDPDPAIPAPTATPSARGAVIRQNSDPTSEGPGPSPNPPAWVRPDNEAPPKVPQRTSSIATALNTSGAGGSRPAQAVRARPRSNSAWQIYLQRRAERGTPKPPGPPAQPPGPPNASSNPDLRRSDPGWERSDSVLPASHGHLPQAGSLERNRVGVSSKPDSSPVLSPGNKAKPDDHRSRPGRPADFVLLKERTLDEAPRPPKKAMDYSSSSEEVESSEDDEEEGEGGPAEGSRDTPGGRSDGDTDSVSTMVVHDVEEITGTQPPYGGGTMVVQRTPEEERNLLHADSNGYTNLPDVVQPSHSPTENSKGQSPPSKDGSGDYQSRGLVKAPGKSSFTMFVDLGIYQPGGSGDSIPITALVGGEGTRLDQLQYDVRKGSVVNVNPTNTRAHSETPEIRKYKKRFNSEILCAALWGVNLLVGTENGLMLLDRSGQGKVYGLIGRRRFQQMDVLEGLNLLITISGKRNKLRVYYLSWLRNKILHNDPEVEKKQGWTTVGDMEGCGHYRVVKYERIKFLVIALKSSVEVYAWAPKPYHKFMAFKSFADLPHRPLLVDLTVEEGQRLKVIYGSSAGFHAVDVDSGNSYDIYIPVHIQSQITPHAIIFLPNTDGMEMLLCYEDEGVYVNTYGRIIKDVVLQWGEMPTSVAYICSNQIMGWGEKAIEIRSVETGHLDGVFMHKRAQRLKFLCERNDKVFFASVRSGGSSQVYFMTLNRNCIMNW
# Mitogen-activated protein kinase 8 (Homo sapiens), sequence (P45983 whole entry): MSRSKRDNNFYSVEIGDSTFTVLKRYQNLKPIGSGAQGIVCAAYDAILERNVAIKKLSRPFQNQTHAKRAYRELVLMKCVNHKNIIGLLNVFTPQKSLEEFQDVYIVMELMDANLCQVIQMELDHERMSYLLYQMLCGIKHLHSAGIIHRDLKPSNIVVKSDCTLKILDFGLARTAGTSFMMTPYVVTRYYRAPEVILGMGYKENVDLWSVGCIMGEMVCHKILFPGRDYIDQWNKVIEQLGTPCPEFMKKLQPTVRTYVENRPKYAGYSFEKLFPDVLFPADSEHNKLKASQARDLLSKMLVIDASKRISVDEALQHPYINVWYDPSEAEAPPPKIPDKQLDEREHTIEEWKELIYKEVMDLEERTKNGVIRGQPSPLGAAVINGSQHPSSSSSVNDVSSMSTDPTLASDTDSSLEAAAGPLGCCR
# T1 sequence (O75116 whole entry, looked up): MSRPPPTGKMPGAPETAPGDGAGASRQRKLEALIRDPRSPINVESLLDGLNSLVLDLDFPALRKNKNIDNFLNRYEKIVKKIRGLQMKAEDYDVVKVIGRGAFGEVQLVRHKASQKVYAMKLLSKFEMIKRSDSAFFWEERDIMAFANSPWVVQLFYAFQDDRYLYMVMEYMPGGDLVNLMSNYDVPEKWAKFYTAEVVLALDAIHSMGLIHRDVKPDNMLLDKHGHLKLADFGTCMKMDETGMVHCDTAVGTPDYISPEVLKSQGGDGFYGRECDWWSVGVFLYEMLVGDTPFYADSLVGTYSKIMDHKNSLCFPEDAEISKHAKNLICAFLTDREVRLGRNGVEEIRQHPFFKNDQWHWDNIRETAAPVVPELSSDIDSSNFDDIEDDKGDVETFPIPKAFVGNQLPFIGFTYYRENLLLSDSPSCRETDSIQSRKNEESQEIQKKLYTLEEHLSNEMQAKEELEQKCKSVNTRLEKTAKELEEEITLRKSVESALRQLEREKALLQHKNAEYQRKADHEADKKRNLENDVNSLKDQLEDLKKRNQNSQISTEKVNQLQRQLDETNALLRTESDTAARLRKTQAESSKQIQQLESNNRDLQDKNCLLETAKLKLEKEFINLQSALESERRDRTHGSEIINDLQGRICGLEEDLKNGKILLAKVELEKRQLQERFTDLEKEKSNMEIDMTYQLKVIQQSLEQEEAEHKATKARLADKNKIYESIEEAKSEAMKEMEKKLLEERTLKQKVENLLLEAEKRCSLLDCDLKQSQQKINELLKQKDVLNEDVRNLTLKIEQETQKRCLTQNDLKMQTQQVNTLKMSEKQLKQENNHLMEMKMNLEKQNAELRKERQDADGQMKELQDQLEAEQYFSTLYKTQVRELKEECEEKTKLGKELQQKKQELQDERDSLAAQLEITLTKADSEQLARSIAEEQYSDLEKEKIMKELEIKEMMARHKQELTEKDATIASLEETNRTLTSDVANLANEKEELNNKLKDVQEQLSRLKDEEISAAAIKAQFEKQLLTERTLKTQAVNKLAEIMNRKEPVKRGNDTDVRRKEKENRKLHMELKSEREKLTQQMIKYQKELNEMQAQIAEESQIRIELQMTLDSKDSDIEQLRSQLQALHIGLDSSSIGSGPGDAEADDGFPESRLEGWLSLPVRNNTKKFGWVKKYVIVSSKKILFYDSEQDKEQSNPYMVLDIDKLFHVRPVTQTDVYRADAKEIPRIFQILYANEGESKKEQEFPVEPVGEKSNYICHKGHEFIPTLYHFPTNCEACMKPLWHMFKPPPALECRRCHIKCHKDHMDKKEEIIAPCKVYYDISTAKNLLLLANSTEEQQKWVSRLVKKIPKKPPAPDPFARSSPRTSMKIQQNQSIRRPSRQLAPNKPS
# Calcium/calmodulin-dependent protein kinase type 1 (Homo sapiens), sequence (Q14012 whole entry, looked up): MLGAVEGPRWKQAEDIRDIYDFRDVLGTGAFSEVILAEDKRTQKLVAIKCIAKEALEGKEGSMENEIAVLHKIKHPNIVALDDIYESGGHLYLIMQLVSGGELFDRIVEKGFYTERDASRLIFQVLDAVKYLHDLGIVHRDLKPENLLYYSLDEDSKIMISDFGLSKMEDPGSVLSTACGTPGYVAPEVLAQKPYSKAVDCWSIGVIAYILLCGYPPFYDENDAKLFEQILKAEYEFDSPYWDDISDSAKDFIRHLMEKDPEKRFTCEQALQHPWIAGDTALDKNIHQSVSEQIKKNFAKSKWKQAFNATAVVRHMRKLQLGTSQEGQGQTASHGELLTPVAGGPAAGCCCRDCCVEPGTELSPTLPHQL
# Ribosomal protein S6 kinase alpha-1 (Homo sapiens), sequence (Q15418 whole entry): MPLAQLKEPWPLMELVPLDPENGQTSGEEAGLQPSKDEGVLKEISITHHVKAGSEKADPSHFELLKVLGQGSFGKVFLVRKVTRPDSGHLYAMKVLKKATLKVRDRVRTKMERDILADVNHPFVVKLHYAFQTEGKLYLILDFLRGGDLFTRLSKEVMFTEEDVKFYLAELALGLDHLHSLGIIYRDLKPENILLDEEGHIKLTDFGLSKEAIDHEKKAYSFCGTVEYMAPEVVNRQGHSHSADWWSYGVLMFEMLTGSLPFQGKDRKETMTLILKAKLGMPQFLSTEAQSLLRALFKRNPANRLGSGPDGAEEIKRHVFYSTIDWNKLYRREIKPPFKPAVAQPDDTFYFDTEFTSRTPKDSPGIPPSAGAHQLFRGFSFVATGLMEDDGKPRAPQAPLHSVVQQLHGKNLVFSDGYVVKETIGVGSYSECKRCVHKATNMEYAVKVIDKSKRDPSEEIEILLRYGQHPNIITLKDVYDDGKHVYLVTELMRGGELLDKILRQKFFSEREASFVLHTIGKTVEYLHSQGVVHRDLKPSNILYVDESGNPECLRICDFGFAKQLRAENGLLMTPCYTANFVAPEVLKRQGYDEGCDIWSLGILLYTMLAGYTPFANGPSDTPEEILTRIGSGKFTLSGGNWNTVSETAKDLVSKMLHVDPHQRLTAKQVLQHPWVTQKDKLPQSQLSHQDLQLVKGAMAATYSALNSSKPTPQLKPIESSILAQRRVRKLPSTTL
Structure (SMILES),residual activity [1],inhibition [2],inhibition [3],residual activity [4],residual activity [5],residual activity [6],residual activity [7],residual activity [8],residual activity [9],residual activity [10],residual activity [11],residual activity [12],residual activity [13]
CC1=C(C(=O)Nc2cc3cn[nH]c3cc2F)C(c2ccc(C(F)(F)F)cc2)CC(=O)N1 (stereo not drawn),75%,95%,Active,94%,61%,111%,20%,24%,98%,3%,102%,92%,59%
Cc1cncc2cccc(S(=O)(=O)N3CCCNC[C@@H]3C)c12,104%,35%,Active,102%,69%,96%,57%,72%,20%,3%,105%,84%,11%
CCN(CC)CCNC(=O)c1c(C)[nH]c(/C=C2\C(=O)Nc3ccc(F)cc32)c1C,8%,29%,–,–,–,–,78%,–,–,67%,–,–,29%
CCn1c(-c2nonc2N)nc2cnc(Oc3cccc(NC(=O)c4ccc(OCCN5CCOCC5)cc4)c3)cc21 [GSK-269962A],70%,–,–,78%,54%,105%,12%,2%,71%,1%,122%,64%,36%
C[C@@H](N)[C@H]1CC[C@H](C(=O)Nc2ccncc2)CC1,–,–,Active,–,–,–,–,–,–,–,–,–,–
